{"source": "ChEMBL document CHEMBL4043073", "about": "“Boronic Acid Modifications Enhance the Anti-Influenza A Virus Activities of Novel Quindoline Derivatives” (J Med Chem, 2017)", "key": {"[1]": {"test_system": "Influenza A virus (A/Puerto Rico/8/1934(H1N1))", "assay": "Inhibition of Influenza A virus (A/Puerto Rico/8/34(H1N1)) hemagglutinin mediated chicken erythrocytes aggregation at 10 uM after 60 mins by hemagglutination test", "format": "cell-based", "summary_of_the_method": "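Hemagglutination inhibition: PR8-induced aggregation of chicken erythrocytes tested with 10 μM compound; anti-HA antibody (0.625–5 μg/mL) as comparator.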"}, "[2]": {"test_system": "Vero", "assay": "Inhibition of Influenza A virus (A/Puerto Rico/8/34(H1N1)) hemagglutinin expressed in African green monkey Vero cells assessed as reduction in acid-induced syncytium formation preincubated at pH 7 for 15 mins followed by incubation at pH 5 for 10 mins measured after 2 hrs by Hema3Stat Pak-staining based microscopic analysis", "format": "cell-based", "settings": "Influenza A virus (A/Puerto Rico/8/1934(H1N1))", "summary_of_the_method": "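Vero cells transfected with PR8 HA plasmid. At 16 h HA was cleaved with 5 μg/mL TPCK-trypsin for 15 min at 37 °C. Cells were preincubated with compound 15 min at 37 °C, then held at pH 5.0 with compound for 10 min at 37 °C. After rinsing, cells were kept 2 h in 10% FBS medium, stained with Hema3Stat Pak and examined for syncytia by microscopy.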"}, "[3]": {"species_on_record": "Canis lupus familiaris", "assay": "Inhibition of MAPK signaling-mediated nuclear import of viral RNP in MDCK cells infected with Influenza A virus (A/Puerto Rico/8/34(H1N1)) assessed as ERK1/2 phosphorylation at 10 uM preincubated with virus for 1 hr followed by viral infection after 4 hrs by Western blot method relative to control (reference value: 1.4)", "format": "cell-based", "summary_of_the_method": "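PR8 (MOI 1.0) pretreated with compound 1 h at 37 °C, then MDCK cells were kept in infecting medium with 5 or 10 μM for 4 h; ribavirin 50 μg/mL as comparator. Lysates were immunoblotted for phospho-ERK1/2, p38, NF-κB or Akt, with β-actin/GAPDH loading controls and AP/NBT-BCIP detection. Densitometry was normalised to uninfected cells (= 1.0); n = 3.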"}, "[4]": {"test_system": "Influenza A virus", "assay": "Antiviral activity against Influenza A virus (A/Puerto Rico/8/34(H1N1)) infected in A549 cells assessed as reduction in nuclear import of viral RNP by measuring colocalization with viral NP in cytoplasm at 10 uM preincubated with virus at 37 degC for 1 hr followed by viral adsorption at 4 degC for 1 hr and subsequent infection in A549 cells measured at 2 to 4 hrs post infection by confocal microscopic method", "format": "functional, cell-based", "settings": "A/Puerto Rico/8/1934(H1N1)", "summary_of_the_method": "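PR8 (MOI 1.0) pretreated with 10 μM compound 1 h at 37 °C, adsorbed 1 h at 4 °C, then A549 cells were kept in infecting medium with 10 μM compound. Fixed with 4% paraformaldehyde at 2 or 4 h p.i., permeabilised with Triton X-100 and blocked. Anti-NP plus FITC secondary, confocal imaging; nuclear NP intensity per unit area quantified (n = 30 images).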"}}, "note": "Activity calls are given as the source filed them. The calls are words filed in the database; no cut-off is given here.", "data": [{"compound": "O=C(Nc1ccccc1Nc1c2ccccc2nc2c1[nH]c1ccccc12)c1cccc(B(O)O)c1", "values": [{"measurement": "inhibition", "setting": "[1]", "value": "inactive"}, {"measurement": "inhibition", "setting": "[2]", "value": "inactive"}, {"measurement": "fold change (FC)", "setting": "[3]", "value": 0.6}, {"measurement": "Activity", "setting": "[4]", "value": "Active"}]}]}
